Results: ChEMBL document CHEMBL3414429, “3,4-diaminobenzoic acid derivatives as inhibitors of the oxytocinase subfamily of M1 aminopeptidases with immune-regulating properties” (J Med Chem, 2015)
The source made the active and inactive calls. No cut-off for these calls is given here.

Tests used:
[1] = molecular target: Leucyl-cystinyl aminopeptidase (Homo sapiens, UniProt Q9UIQ6); experiment: Inhibition of human recombinant IRAP expressed in baculovirus infected cabbage looper ovary Hi5 cells using L-leucine-7-amido-4-methyl coumarin as substrate after 5 to 10 mins by fluorescence assay; design: species or system Female gonad, BTI-TN-5B1-4
Leucyl-cystinyl aminopeptidase, sequence (Q9UIQ6 whole entry): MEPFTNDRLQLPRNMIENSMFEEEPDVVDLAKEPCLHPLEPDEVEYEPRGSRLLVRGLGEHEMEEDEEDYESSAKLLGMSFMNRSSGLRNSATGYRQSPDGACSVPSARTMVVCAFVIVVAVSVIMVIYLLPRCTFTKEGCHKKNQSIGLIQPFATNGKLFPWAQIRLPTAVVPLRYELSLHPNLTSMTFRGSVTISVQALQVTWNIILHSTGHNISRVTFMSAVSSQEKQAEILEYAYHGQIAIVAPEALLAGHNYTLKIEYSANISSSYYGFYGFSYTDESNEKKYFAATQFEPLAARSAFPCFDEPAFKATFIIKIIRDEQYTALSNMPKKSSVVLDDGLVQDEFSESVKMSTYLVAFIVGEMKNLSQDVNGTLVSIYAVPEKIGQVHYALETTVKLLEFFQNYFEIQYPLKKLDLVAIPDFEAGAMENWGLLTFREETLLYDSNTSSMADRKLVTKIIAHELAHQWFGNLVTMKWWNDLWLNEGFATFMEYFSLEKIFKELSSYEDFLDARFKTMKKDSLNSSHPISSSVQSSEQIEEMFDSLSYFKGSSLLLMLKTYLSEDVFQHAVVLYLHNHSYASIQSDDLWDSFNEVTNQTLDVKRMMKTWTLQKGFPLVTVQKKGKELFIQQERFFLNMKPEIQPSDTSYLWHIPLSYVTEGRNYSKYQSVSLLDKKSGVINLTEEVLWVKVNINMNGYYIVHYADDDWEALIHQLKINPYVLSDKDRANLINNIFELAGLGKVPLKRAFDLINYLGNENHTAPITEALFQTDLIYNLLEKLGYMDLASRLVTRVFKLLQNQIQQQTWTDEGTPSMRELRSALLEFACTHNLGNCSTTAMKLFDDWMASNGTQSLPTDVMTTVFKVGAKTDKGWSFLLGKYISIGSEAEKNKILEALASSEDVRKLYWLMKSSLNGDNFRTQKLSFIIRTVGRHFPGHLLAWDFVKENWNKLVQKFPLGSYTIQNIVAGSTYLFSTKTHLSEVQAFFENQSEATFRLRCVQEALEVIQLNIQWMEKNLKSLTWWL

[2] = molecular target: Endoplasmic reticulum aminopeptidase 1 (Homo sapiens, UniProt Q9NZ08); experiment: Inhibition of human recombinant ERAP1 expressed in baculovirus infected […] using L-leucine-7-amido-4-methyl coumarin as substrate up to 100 uM after 5 to 10 mins by fluorescence assay
Endoplasmic reticulum aminopeptidase 1, sequence (Q9NZ08 whole entry): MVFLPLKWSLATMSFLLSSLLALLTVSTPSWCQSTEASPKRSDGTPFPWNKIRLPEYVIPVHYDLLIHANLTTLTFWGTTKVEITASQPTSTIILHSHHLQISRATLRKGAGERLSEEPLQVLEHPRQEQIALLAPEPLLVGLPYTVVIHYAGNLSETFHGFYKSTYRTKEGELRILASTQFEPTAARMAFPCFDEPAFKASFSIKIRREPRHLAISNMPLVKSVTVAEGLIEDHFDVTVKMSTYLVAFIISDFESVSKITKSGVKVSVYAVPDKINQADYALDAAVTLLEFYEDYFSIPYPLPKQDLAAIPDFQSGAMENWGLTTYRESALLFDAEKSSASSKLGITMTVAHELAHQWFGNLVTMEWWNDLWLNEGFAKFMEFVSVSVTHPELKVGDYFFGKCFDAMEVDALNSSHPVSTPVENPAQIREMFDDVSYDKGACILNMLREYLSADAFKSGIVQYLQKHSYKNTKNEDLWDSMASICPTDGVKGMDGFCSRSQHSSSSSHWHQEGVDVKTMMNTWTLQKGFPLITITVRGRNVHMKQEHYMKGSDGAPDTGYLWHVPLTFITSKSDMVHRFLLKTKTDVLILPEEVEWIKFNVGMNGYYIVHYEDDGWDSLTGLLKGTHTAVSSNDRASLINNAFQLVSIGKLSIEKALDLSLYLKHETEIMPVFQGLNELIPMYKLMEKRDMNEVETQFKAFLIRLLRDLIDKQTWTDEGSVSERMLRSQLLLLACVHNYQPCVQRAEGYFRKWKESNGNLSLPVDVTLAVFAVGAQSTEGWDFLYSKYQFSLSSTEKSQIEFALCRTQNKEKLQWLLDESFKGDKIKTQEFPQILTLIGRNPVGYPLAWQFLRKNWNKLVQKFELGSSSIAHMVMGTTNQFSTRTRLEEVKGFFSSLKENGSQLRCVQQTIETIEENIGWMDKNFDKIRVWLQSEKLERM
Procedure, shortened: (§1)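 Recombinant human enzymes made in baculovirus-infected Hi5 cells, kept in 10 mM HEPES pH 7, 100 mM NaCl, 10% glycerol. ERAP1 30 nM, ERAP2 6 nM or IRAP 6 nM with 50 μM substrate (L-AMC for ERAP1 and IRAP, R-AMC for ERAP2) and varied inhibitor. Fluorescence rise followed at ex 380/em 460; IC50 from fit of activity against inhibitor concentration.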

[3] = molecular target: Endoplasmic reticulum aminopeptidase 2 (Homo sapiens, UniProt Q6P179); experiment: Inhibition of human recombinant ERAP2 expressed in baculovirus infected cabbage looper ovary Hi5 cells using L-arginyl-7-amido-4-methyl coumarin as substrate up to 100 uM after 5 to 10 mins by fluorescence assay; conditions: BTI-TN-5B1-4; procedure, shortened: as §1
Endoplasmic reticulum aminopeptidase 2, sequence (Q6P179 whole entry): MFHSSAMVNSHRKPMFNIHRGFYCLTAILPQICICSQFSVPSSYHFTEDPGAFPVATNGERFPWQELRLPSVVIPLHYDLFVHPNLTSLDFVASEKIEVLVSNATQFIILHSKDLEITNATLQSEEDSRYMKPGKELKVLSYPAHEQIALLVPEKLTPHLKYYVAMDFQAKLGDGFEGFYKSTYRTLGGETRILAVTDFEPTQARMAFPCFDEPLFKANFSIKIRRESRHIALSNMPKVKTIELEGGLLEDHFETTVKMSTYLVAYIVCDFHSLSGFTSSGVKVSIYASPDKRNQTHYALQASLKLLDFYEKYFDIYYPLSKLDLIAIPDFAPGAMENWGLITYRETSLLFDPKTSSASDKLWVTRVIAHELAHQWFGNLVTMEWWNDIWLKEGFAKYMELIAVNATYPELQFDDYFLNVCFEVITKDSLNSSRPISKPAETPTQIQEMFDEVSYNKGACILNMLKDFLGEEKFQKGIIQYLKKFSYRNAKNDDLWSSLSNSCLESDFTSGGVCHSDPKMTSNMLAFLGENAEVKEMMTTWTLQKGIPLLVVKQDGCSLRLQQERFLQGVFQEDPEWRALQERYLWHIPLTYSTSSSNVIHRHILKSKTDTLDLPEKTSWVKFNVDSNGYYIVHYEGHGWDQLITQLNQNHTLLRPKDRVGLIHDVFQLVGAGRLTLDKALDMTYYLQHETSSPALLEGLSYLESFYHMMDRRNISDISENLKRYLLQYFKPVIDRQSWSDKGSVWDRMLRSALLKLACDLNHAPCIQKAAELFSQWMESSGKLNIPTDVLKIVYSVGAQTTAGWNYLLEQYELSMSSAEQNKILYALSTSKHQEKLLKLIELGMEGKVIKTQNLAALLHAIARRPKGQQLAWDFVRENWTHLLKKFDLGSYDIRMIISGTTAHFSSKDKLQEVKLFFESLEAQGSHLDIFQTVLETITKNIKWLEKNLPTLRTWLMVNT

[4] = tested on: T-cell; experiment: Blockade of cross-presentation in mouse IRAP-deficient BMDC assessed as IL-2 level incubated for 1 day […] and incubated for 6 hrs with yeast cells expressing surface ovalbumin measured 20 hrs post CD8+ T cell-induction by sandwich ELISA method; type: functional, cell-based
Procedure, shortened: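 BMDCs from wild-type or IRAP knockout mice, grown 7 days from bone-marrow progenitors in IMDM/10% FCS with GM-CSF-containing J558 supernatant. Inhibitor added day 6 and kept through all steps. Day 7: serial dilutions of surface-ovalbumin yeast for 6 h, then OT-I lymph-node CD8+ T cells (T/BMDC 1.5:1) for 20 h. Supernatant IL-2 by sandwich ELISA; glutaraldehyde-fixed BMDC background subtracted; duplicate wells.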

[5] = tested on: Insulin-regulated aminopeptidase, Lnpep (Mus musculus); experiment: Inhibition of IRAP in mouse BMDC assessed as blockade of cross-presentation by measuring IL-2 level incubated for 1 day followed by compound wash out and incubated for 6 hrs with yeast cells expressing surface ovalbumin measured 20 hrs post CD8+ T cell-induction by sandwich ELISA method
[6] = molecular target: T1, Endoplasmic reticulum aminopeptidase 1 (Mus musculus) (UniProt Q9EQH2); experiment: Inhibition of ERAP1 in mouse RAW264.7 cells assessed as reduction in interferon-gamma/LPS-induced phagocytosis after 24 hrs by fluorescent latex beads internalization assay; type: cell-based
T1 sequence (whole entry): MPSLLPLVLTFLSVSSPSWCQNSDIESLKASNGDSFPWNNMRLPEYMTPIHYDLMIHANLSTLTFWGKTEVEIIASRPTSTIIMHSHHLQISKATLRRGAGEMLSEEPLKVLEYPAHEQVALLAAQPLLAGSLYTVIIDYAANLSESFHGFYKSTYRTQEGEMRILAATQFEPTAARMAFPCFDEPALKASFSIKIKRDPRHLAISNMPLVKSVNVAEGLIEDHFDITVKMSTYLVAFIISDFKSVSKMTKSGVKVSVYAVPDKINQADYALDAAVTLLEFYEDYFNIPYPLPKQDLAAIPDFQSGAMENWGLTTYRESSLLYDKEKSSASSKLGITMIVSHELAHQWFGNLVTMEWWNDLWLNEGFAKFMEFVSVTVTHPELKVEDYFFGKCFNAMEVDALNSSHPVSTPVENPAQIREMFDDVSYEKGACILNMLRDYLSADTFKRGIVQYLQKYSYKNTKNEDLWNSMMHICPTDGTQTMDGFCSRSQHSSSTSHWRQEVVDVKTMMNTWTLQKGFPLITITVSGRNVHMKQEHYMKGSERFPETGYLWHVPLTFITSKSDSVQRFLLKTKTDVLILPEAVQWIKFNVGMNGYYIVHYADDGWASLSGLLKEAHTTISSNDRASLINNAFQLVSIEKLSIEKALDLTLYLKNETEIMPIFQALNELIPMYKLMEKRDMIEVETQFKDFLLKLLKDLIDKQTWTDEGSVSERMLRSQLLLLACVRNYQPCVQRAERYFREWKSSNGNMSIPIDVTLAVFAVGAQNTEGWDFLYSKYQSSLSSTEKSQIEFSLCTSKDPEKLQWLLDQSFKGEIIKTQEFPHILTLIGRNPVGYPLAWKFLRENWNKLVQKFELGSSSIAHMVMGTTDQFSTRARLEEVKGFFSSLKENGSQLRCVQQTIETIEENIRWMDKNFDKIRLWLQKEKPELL
Procedure, shortened: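 RAW264.7 cells in RPMI 1640/10% FBS, seeded 2×10^4/well for 24 h. Activated with IFN-γ (100 IU/mL) plus LPS (1 μg/mL) with or without inhibitor at various concentrations. FITC-IgG latex beads given in 1% FBS medium for 24 h at 37 °C. Uptake read as fluorescence (ex 485/em 535) after PBS washes; ED50 from curve fit.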

Structure (SMILES)	IC50 [1] [nM]	inhibition [2]	inhibition [3]	Activity [4]	ED50 [5] [nM]	inhibition [5]	ED50 [6] [nM]	inhibition [6]
COC(=O)[C@H](CCCCN)NC(=O)c1ccc(NC(=O)[C@@H](N)CC(C)C)c(N)c1	> 100000	inactive	inactive					
NCCC[C@H](NC(=O)c1ccc(N)c(NC(=O)[C@@H](N)CCc2ccccc2)c1)C(=O)O	> 100000	inactive	inactive					
CCCC[C@H](N)C(=O)Nc1cc(C(=O)N[C@@H](Cc2c[nH]c3ccccc23)C(=O)OCc2ccccc2)ccc1N				inactive	6.5	Dose-dependent effect	560	Dose-dependent effect
CCCC[C@H](N)C(=O)Nc1cc(C(=O)N[C@H](C(=O)O)C(C)C)ccc1N	> 100000	inactive						
